Source: ChEMBL document CHEMBL3112571, “Benzimidazole CB2 agonists: design, synthesis and SAR” (Bioorg Med Chem Lett, 2014)
pEC50, pIC50: −log10 of the molar value.

What was measured:
[1] = species on record: Homo sapiens; experiment: Selectivity ratio of EC50 for human CB1 receptor to EC50 for human CB2 receptor
[2] = target: T1, Cannabinoid receptor 1 (Homo sapiens, UniProt P21554); experiment: Agonist activity at human CB1 receptor expressed in CHO-K1 cells assessed as forskolin-induced cAMP accumulation after 1 hr; format: functional, cell-based
Outline: (§1)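 CHO-K1 cells (1000/well) expressing human CB1 or CB2 preincubated with compound 15 min at room temperature, then forskolin at EC70 added for a further 30 min at room temperature. cAMP measured by HTRF (d2-cAMP plus anti-cAMP-cryptate, final 1 h room temperature incubation). Values are the average of N = 1 to 3 results.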

[3] = target: T1, Cannabinoid receptor 1; experiment: Agonist activity at human CB1 receptor expressed in CHO-K1 cells assessed as forskolin-induced cAMP accumulation after 1 hr relative to control; format: functional, cell-based; outline: as §1
[4] = target: T2, Cannabinoid receptor 2 (Homo sapiens, UniProt P34972); experiment: Agonist activity at human CB2 receptor expressed in CHO-K1 cells assessed as forskolin-induced cAMP accumulation after 1 hr relative to control; format: functional, cell-based; outline: as §1
[5] = target: T2, Cannabinoid receptor 2; experiment: Agonist activity at human CB2 receptor expressed in CHO-K1 cells assessed as forskolin-induced cAMP accumulation after 1 hr; format: functional, cell-based; outline: as §1

T2 sequence (P34972 whole entry): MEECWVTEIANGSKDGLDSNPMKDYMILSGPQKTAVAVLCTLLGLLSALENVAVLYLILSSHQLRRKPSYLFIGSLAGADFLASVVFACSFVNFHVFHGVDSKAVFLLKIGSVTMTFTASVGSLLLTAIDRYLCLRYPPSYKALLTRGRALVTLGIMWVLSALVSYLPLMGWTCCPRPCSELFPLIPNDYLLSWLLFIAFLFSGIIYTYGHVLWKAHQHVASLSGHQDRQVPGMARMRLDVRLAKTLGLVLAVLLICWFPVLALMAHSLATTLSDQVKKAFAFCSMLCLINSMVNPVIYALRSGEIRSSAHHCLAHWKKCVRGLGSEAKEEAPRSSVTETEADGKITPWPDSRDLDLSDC
T1 sequence (P21554 whole entry): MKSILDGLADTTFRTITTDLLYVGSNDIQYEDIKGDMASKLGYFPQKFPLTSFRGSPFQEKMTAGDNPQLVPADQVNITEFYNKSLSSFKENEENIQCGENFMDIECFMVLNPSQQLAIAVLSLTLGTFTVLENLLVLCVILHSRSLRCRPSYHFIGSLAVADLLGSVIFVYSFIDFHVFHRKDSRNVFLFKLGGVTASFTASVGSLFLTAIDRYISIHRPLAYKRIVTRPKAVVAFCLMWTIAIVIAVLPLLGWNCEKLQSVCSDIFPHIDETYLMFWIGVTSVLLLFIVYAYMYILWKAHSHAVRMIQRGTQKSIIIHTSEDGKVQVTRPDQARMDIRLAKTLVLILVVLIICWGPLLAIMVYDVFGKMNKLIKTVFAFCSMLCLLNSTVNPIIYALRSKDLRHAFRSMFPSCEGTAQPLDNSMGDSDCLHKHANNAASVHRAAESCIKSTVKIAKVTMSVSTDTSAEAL

Row | Structure (SMILES) | Ratio EC50 [1] | pEC50 [2] | Emax [3] | Emax [4] | pEC50 [5] | pIC50 [2] | Activity [3] | Activity [4] | pIC50 [5]
1 | O=C(NC12CC3CC(CC(C3)C1)C2)c1nc2c(-c3ccccc3)cccc2[nH]1 | 65 | 6.91 | 100% | 99% | 8.72 | – | – | – | –
2 | CCn1c(C(=O)NCc2ccccc2Cl)nc2c(-c3ccccc3)cccc21 | 92 | 6.04 | 87% | 101% | 8.00 | – | – | – | –
3 | O=C(NCC1(CO)CCCC1)c1nc2c(-c3ccccc3)cccc2[nH]1 | – | < 4.77 | – | 93% | 7.61 | – | – | – | –
4 | O=C(NCc1ncccc1F)c1nc2c(-c3ccccc3)cccc2[nH]1 | – | < 4.77 | – | 39% | 5.84 | – | – | – | –
5 | O=C(NC1(CO)CCCCC1)c1nc2c(-c3ccccc3)cccc2[nH]1 | – | < 4.77 | – | 82% | 6.63 | – | – | – | –
6 | O=C(NCc1ccccc1Cl)c1nc2c(-c3ccccc3)cccc2[nH]1 | – | < 4.77 | – | 64% | 6.35 | – | – | – | –
7 | O=C(NCc1cccc(Cl)c1)c1nc2c(-c3ccccc3)cccc2[nH]1 | – | < 4.77 | – | 67% | 6.78 | – | – | – | –
8 | O=C(NC12CC3CC(CC(C3)C1)C2)c1nc(C(O)c2cccnc2)c2ccccn12 (racemic) | – | – | – | – | – | 5.41 | 82% | 88% | 8.35
9 | O=C(NCc1ccccc1)c1nc2c(-c3ccccc3)cccc2[nH]1 | – | < 4.77 | – | 64% | 6.00 | – | – | – | –
10 | CCn1c(C(=O)NCc2cccc(Cl)c2)nc2c(-c3ccccc3)cccc21 | > 425 | < 4.77 | – | 87% | 7.40 | – | – | – | –
11 | CCn1c(C(=O)NCC2(CO)CCCC2)nc2c(-c3ccccc3)cccc21 | – | < 4.77 | – | 68% | 5.90 | – | – | – | –
12 | O=C(NCC1(CO)CCCCC1)c1nc2c(-c3ccccc3)cccc2n1CC(F)(F)F | – | < 4.77 | – | 45% | 5.70 | – | – | – | –
13 | CCn1c(C(=O)NCc2cncnc2)nc2c(-c3ccccc3)cccc21 | – | < 4.77 | – | 89% | 5.96 | – | – | – | –
14 | CCn1c(C(=O)NCC(C)(C)C)nc2c(-c3ccccc3)cccc21 | – | 6.04 | 87% | 67% | 6.31 | – | – | – | –
15 | O=C(NCc1ccccc1F)c1nc2c(-c3ccccc3)cccc2[nH]1 | – | < 4.77 | – | 49% | 6.59 | – | – | – | –
16 | CC(C)(C)CNC(=O)c1nc2c(-c3ccccc3)cccc2n1CC(F)(F)F | – | < 4.77 | – | – | < 4.77 | – | – | – | –
17 | O=C(NCC1(CO)CCCC1)c1nc2c(-c3ccccc3)cccc2n1CC(F)(F)F | – | < 4.77 | – | – | < 4.77 | – | – | – | –
18 | CCn1c(C(=O)NCc2ccccc2F)nc2c(-c3ccccc3)cccc21 | – | < 4.77 | – | 98% | 7.35 | – | – | – | –
19 | CC(C)(C)CNC(=O)c1nc2c(-c3ccccc3)cccc2[nH]1 | > 1160 | < 4.77 | – | 95% | 7.83 | – | – | – | –
20 | O=C(NCc1cccc(C(F)(F)F)c1)c1nc2c(-c3ccccc3)cccc2[nH]1 | – | < 4.77 | – | 69% | 6.59 | – | – | – | –
21 | O=C(NCC(O)CO)c1nc2c(-c3ccccc3)cccc2[nH]1 (stereo not given) | – | < 4.77 | – | 75% | 8.20 | – | – | – | –
22 | CCn1c(C(=O)NCc2ccc(C#N)cc2)nc2c(-c3ccccc3)cccc21 | – | < 4.77 | – | 99% | 7.08 | – | – | – | –
23 | O=C(NCC1(CO)CCCCC1)c1nc2c(-c3ccccc3)cccc2[nH]1 | – | < 4.77 | – | 92% | 7.37 | – | – | – | –
